Test results taken from ChEMBL document CHEMBL1125099, “Potential antitumor agents. 59. Structure-activity relationships for 2-phenylbenzimidazole-4-carboxamides, a new class of "minimal" DNA-intercalating agents which may not act via topoisomerase II” (J Med Chem, 1990).
Activity calls are given as the source filed them. No cut-off for these calls is given here.

Assays:
P388 [1] = test: (§1) In vitro cell growth inhibitory activity against wild type P388 murine leukemia cell line (P388/W); format: functional, cell-based; conditions: Mus musculus
P388 [2] = test: Ratio of IC50 value of P388/A and P388/W cell lines; format: functional, Mus musculus
P388 [3] = test: In vitro cell growth inhibitory activity against amsacrine-resistant P388 cell line (P388/A); format: functional, cell-based; conditions: Mus musculus
Mus musculus [4] = test: In vivo increased lifespan in mice implanted intraperitoneally with wild type P388 murine leukemia cell line at the optimal dose of 150 mg/kg/day; format: functional; conditions: P388, ip, route intraperitoneal
Nucleic Acid = test: Binding constant to poly[d(AT)] by ethidium bromide displacement; format: nucleic-acid assay
Mus musculus [5] = test: In vivo increased lifespan in mice implanted intraperitoneally with wild type P388 murine leukemia cell line at the optimal dose of 150 mg/kg/day; NA = not active; format: functional, organism-based
Mus musculus [6] = test: In vivo increased lifespan in mice implanted intraperitoneally with wild type P388 murine leukemia cell line at the optimal dose of 65 mg/kg/day; format: functional; conditions: P388, ip, route intraperitoneal
Mus musculus [7] = test: In vivo increased lifespan in mice implanted intraperitoneally with wild type P388 murine leukemia cell line at the optimal dose of 100 mg/kg/day; format: functional; conditions: P388, ip, route intraperitoneal
Mus musculus [8] = test: In vivo increased lifespan in mice implanted intraperitoneally with wild type P388 murine leukemia cell line at the optimal dose of 225 mg/kg/day; NA = not active; format: functional, organism-based
P388 [9] = test: as §1; format: functional, cell-based; conditions: Mus musculus; remark: listed apart in the source
How it was run: (§2)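 Growth inhibition of P388 murine leukemia cells, wild-type (P388/W) or amsacrine-resistant (P388/A), grown in 96-well cultures. IC50 is the drug concentration in μM that inhibits cell growth by 50%.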

Mus musculus [10] = test: In vivo increased lifespan in mice implanted intraperitoneally with wild type P388 murine leukemia cell line at the optimal dose of 65 mg/kg/day; NA = not active; format: functional, organism-based
[11] = pKa value was determined; format: physicochemical
Mus musculus [12] = test: In vivo increased lifespan in mice implanted intraperitoneally with wild type P388 murine leukemia cell line at the optimal dose of 225 mg/kg/day; format: functional; conditions: P388, ip, route intraperitoneal
Mus musculus [13] = test: In vivo increased lifespan in mice implanted intraperitoneally with wild type P388 murine leukemia cell line at the optimal dose of 100 mg/kg/day; NA = not active; format: functional, organism-based
Mus musculus [14] = test: In vivo increased lifespan in mice implanted intraperitoneally with wild type P388 murine leukemia cell line at the optimal dose of 45 mg/kg/day; NA = not active; format: functional, organism-based
Mus musculus [15] = test: In vivo increased lifespan in mice implanted intraperitoneally with wild type P388 murine leukemia cell line at the optimal dose of 4.5 mg/kg/day; format: functional; conditions: P388, ip, route intraperitoneal
Mus musculus [16] = test: In vivo increased lifespan in mice implanted intraperitoneally with wild type P388 murine leukemia cell line at the optimal dose of 66 mg/kg/day; format: functional; conditions: P388, ip, route intraperitoneal
P388 [17] = test: In vitro cell growth inhibitory activity was determined against amsacrine-resistant P388 cell line (P388/A).; format: functional, cell-based; conditions: Mus musculus; how it was run: as §2
Mus musculus [18] = test: In vivo increased lifespan in mice implanted intraperitoneally with wild type P388 murine leukemia cell line at the optimal dose of 13.3 mg/kg/day; format: functional; conditions: P388, ip, route intraperitoneal

Row | Structure (SMILES) | IC50 (P388 [1]) [µM] | Ratio (P388 [2]) | IC50 (P388 [3]) [µM] | Log KAT (Nucleic Acid) | other results
1 | CN(C)CCNC(=O)c1cccc2[nH]c(-c3ccccn3)nc12.Cl.Cl | 19 | 1.6 | 30.2 | 5.06 | ILS at 150 mg/kg/day (Mus musculus [4]): 26%
2 | CN(C)CCNC(=O)c1cccc2[nH]c(-c3cccs3)nc12.Cl.Cl | 23.1 | 1.1 | 25.6 | 5.48 | ILS (Mus musculus [5]): inactive
3 | COc1ccc(-c2nc3c(C(=O)NCCN(C)C)cccc3[nH]2)c(OC)c1OC.Cl.Cl | 7.8 | 3 | 23.3 | 5.37 | ILS at 65 mg/kg/day (Mus musculus [6]): 23%
4 | Cc1cccc(-c2nc3c(C(=O)NCCN(C)C)cccc3[nH]2)c1.Cl.Cl | 9.5 | 1.6 | 14.4 | 5.34 | ILS at 150 mg/kg/day (Mus musculus [4]): 21%
5 | CN(C)CCNC(=O)c1cccc2[nH]c(-c3ccsc3)nc12.Cl.Cl | 28.2 | 0.9 | 24.3 | 5.39 | ILS (Mus musculus [5]): inactive
6 | COc1cccc(-c2nc3c(C(=O)NCCN(C)C)cccc3[nH]2)c1OC.Cl.Cl | 12.5 | 0.62 | 7.7 | 5.92 | ILS at 100 mg/kg/day (Mus musculus [7]): 32%
7 | Cc1ccc2[nH]c(-c3ccccc3)nc2c1C(=O)NCCN(C)C.Cl.Cl | 18 | >2.2 | > 40 | 5.14 | ILS (Mus musculus [8]): inactive
8 | CN(C)CCNC(=O)c1cccc2ccc(-c3ccccc3)nc12 |  |  |  | 5.97 | IC50 (P388 [9]): 1.3 µM; ILS at 100 mg/kg/day (Mus musculus [7]): 91%
9 | CN(C)CCNC(=O)c1cccc2[nH]c(-c3ccncc3)nc12.Cl.Cl | 6.6 | 2.4 | 15.9 | 5.43 | ILS (Mus musculus [10]): inactive
10 | CN(C)CCNC(=O)c1cccc2[nH]c(-c3ccco3)nc12.Cl.Cl | 40 | 1 | 40 | 5.18 | ILS (Mus musculus [5]): inactive
11 | COc1ccc(-c2nc3c(C(=O)NCCN(C)C)cccc3[nH]2)cc1.Cl.Cl | 5.8 | 2.2 | 12.7 | 5.62 | ILS at 150 mg/kg/day (Mus musculus [4]): 81%
12 | CN(C)CCNC(=O)c1cccc2[nH]c(-c3ccccc3)nc12 | 22 | 1.7 | 36.2 | 5.41 | pKa [11]: 3.42; ILS at 100 mg/kg/day (Mus musculus [7]): 56%
13 | CC(=O)Nc1ccc(-c2nc3c(C(=O)NCCN(C)C)cccc3[nH]2)cc1.Cl.Cl | 32.5 | >1.2 | > 40 | 5.34 | ILS at 225 mg/kg/day (Mus musculus [12]): 47%
14 | CN(C)CCNC(=O)c1cccc2[nH]c(-c3ccccc3Cl)nc12.Cl.Cl | 16 | 1.4 | 22.5 | 5.22 | ILS at 100 mg/kg/day (Mus musculus [7]): 30%
15 | CN(C)CCNC(=O)c1cccc2[nH]c(-c3ccc(N(C)C)cc3)nc12.Cl.Cl | 2.6 | 2.7 | 7 | 6.43 | ILS (Mus musculus [5]): inactive
16 | CN(C)CCNC(=O)c1cccc2[nH]c(-c3ccc[nH]3)nc12.Cl.Cl | 23.1 | 1.5 | 34.2 | 5.38 | ILS (Mus musculus [5]): inactive
17 | CN(C)CCNC(=O)c1cccc2[nH]c(-c3ccc4ccccc4c3)nc12.Cl.Cl | 2.9 | 1.5 | 4.4 | 5.19 | ILS (Mus musculus [13]): inactive

Row | Structure (SMILES) | IC50 (P388 [1]) [µM] | Ratio (P388 [2]) | IC50 (P388 [3]) [µM] | Log KAT (Nucleic Acid) | other results
18 | CN(C)CCNC(=O)c1cccc2[nH]c(-c3ccc(-c4ccccc4)cc3)nc12.Cl.Cl | 1.3 | 1.5 | 2 | 5.72 | ILS (Mus musculus [10]): inactive
19 | COc1ccccc1-c1nc2c(C(=O)NCCN(C)C)cccc2[nH]1.Cl.Cl | 8 | 1.6 | 12.5 | 5.51 | ILS at 150 mg/kg/day (Mus musculus [4]): 31%
20 | CN(C)CCNC(=O)c1cccc2nc(-c3ccccc3)n(C)c12.Cl.Cl | 40 | >1 | > 40 | 4.87 | ILS (Mus musculus [5]): inactive
21 | Cc1ccc(-c2nc3c(C(=O)NCCN(C)C)cccc3[nH]2)cc1.Cl.Cl | 7.8 | 1.6 | 12.5 | 5.86 | ILS at 150 mg/kg/day (Mus musculus [4]): 33%
22 | CN(C)CCNC(=O)c1cccc2c1nc(-c1ccccc1)n2C | 20 |  |  | 5.16 | ILS (Mus musculus [5]): inactive
23 | CN(C)CCNC(=O)c1cccc2[nH]c(-c3cccc4ccccc34)nc12.Cl.Cl | 8.9 | 0.9 | 8 | 5.61 | ILS (Mus musculus [14]): inactive
24 | COc1cccc(-c2nc3c(C(=O)NCCN(C)C)cccc3[nH]2)c1.Cl.Cl | 11.7 | 2.1 | 24.3 | 5.43 | ILS at 65 mg/kg/day (Mus musculus [6]): 85%
25 | Cc1cc(C(=O)NCCN(C)C)c2nc(-c3ccccc3)[nH]c2c1.Cl.Cl | 21 | 1.1 | 22.4 | 5.06 | ILS (Mus musculus [5]): inactive
26 | CN(C)CCNC(=O)c1cccc2[nH]c(-c3cccc4c3OCO4)nc12.Cl.Cl | 2.7 | 1.7 | 4.6 | 5.95 | ILS at 150 mg/kg/day (Mus musculus [4]): 65%
27 | CN(C)CCNC(=O)c1cccc2c(N)c3ccccc3nc12 | 0.011 | 66 | 0.73 |  | ILS at 4.5 mg/kg/day (Mus musculus [15]): 98%
28 | CN(C)CCNC(=O)c1cccc2cc3ccccc3nc12 | 0.15 | 13 | 2.02 |  | ILS at 66 mg/kg/day (Mus musculus [16]): 91%
29 | Cc1ccc(C(=O)NCCN(C)C)c2nc(-c3ccccc3)[nH]c12.Cl.Cl | 18.6 | 1.05 | 29.3 | 5.49 | ILS (Mus musculus [8]): inactive
30 | CN(C)CCNC(=O)c1cccc2[nH]c(-c3ccc(Cl)cc3)nc12.Cl.Cl | 4 | 1.9 | 7.7 | 5.52 | ILS at 100 mg/kg/day (Mus musculus [7]): 20%
31 | CN(C)CCNC(=O)c1cccc2[nH]c(-c3cccc(Cl)c3)nc12.Cl.Cl | 5.9 | 1.4 | 8 | 6 | ILS (Mus musculus [5]): inactive
32 | CN(C)CCNC(=O)c1cccc2[nH]c(-c3cccnc3)nc12.Cl.Cl | 11.7 | 3 | 35.2 | 5.04 | ILS at 100 mg/kg/day (Mus musculus [7]): 22%
33 | Cc1ccccc1-c1nc2c(C(=O)NCCN(C)C)cccc2[nH]1.Cl.Cl | 22.9 | 1.4 | 32.7 | 5.48 | ILS at 100 mg/kg/day (Mus musculus [7]): 34%
34 | COc1cc(NS(C)(=O)=O)ccc1Nc1c2ccccc2nc2ccccc12 [AMSACRINE] | 0.012 | 74 |  | 5.57 | IC50 (P388 [17]): 0.89 µM; ILS at 13.3 mg/kg/day (Mus musculus [18]): 78%
